An excerpt weighted towards active compounds, which were near 4.8% of everything screened.
T cruzi inh – T. cruzi replication inhibition. hit rate 1.4% among 300,000. inhibition, % (test concentration not listed). T. cruzi beta-gal in NIH3T3, luminescence, 90 h;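 active = mean inhibition across valid replicates above about 55%, limit read from the data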;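 also: signal also drops with host cell toxicity which is not excluded here; 0% = plate median of DMSO wells and 100% = zero luminescence signal; higher percent means less beta-gal luminescence so fewer parasites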
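Read-out: Parasite load inhibition, % | Test system: Mouse NIH/3T3 fibroblasts infected with β-gal-expressing T. cruzi Tulahuen C4 | Amount: 5,000 cells/well | Medium: DMEM, 2% fetal bovine serum | Signal: GalScreen β-gal luminescence, detergent lysis, 60 min | Timing: 3 h attach, ≥90 h co-culture | Also added: Tulahuen C4 trypomastigotes, 5000/well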
Mot1-301 SUMO – blocks SUMOylation pathway, rescuing yeast Mot1-301 growth; S. cerevisiae Mot1-301 growth rescue, ATP luminescence, 38.5C; percent above DMSO median, 100 means doubled; growth rescue, % at 18.8 µM; hit rate 1% among 320,000;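 active = every valid replicate shows activation above 250% relative to neutral control wells; inactive = the rest, any valid replicate at or below 250%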;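 also: OY570 slx delta 5 strain wells were the positive control but not used for scaling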
WT yeast gro inh – growth inhibition of WT yeast, mitochondrial fusion screen | AID 1362 | inhibition, % at 10 µM | mitochondrial fusion phenotypic screen, WT strain | hit rate 2.1% among 190,000; in the data active = inhibition above about 58%; tested in S. cerevisiae
CSC inhib – blocks cancer stem cells. cancer stem cell-like cells viability, luminescence. hit rate 1.1% among 300,000. inhibition, % at 7.5 µM; in the data active = inhibition above about 75%; tested in HMLE shEcad cells
Efflux pump inh – blocks antifungal efflux pumps in multiplex yeast assay. S. cerevisiae Candida pump triplex, Nile Red efflux. inhibition, % at 10 µM. hit rate 0.44% among 330,000;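 active = plate passing quality check with inhibition over a set limit, or well fluorescence over plate mean plus 4 SD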;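 also: Nile Red retained in pooled yeast measured as flow cytometry median fluorescence; 0% = buffer negative control and 100% = Enniatin B positive control; higher means more Nile Red kept so more efflux inhibition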
Beta cell apopt – blocks beta cell apoptosis; hit rate 0.8% among 300,000; AID 435005; protection from apoptosis, % (no concentration beside the values); INS-1E cytokine-induced death, ATP luminescence, 48 h; percent of positive-control rescue, neutral wells zero;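 active = Every replicate reaches about 75%, or at least half do and their mean reaches it too, limit read from the data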;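 also: 0% = cytokine-treated negative control wells and 100% = positive control rescue; higher means more ATP so stronger rescue from cytokine killing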
Active calls of the source: *; . = no result given.

SMILES	T cruzi inh	Mot1-301 SUMO	WT yeast gro inh	CSC inhib	Efflux pump inh	Beta cell apopt
COc1ccc(NC(=O)c2ccc(COc3ccccc3Br)o2)c(OC)c1	31.9	-6.6	.	91.9*	0.1	-0.4
COc1ccccc1-c1nnc(SCC(=O)NC2CCCCC2)n1N	.	-1.6	.	.	-0.1	-3.3
Cn1c(C(=O)O)c(CC(=O)Nc2ccc3c(c2)OCCO3)c2ccccc21	-9.3	0.4	4.0	-9.2	0.0	-6.0
COc1ccc(C(=O)N2CCN(c3ccc([N+](=O)[O-])c(NCCc4ccc(OC)c(OC)c4)c3)CC2)cc1	-8.4	13.6	5.7	8.4	0.1	106.5*
COc1ccc(N/C=C2/Sc3ccccc3NC2=O)cc1	67.9*	-6.8	0.1	-4.1	-0.1	9.2
Cc1cc(C)n2nc(SCC(=O)NC3CCCCC3C)nc2n1 (configuration not stated)	-9.5	80.0	.	-3.8	0.1	-1.8
COc1ccc(CNC(=O)COC(=O)c2ccccn2)cc1	9.7	.	2.0	-2.7	0.0	-5.2
CC(=O)c1cccc(NC(=O)C23CC4CC(C2)CC(n2cncn2)(C4)C3)c1	-9.4	-8.0	-4.1	-7.3	0.5	-6.7
O=C(O)C1(c2ccccc2)CCN(S(=O)(=O)c2ccc(F)c(F)c2)CC1	3.5	-10.6	.	-0.7	-0.1	-0.9
Cc1ccc2nc(Cl)c(/C=N/NC(=O)[C@H]3C[C@@H]3c3ccccc3)cc2c1	36.8	10.4	15.6	7.5	0.1	4.7
COc1ccc(/C=C/C(=O)OCC(=O)NC2CCCC2)cc1	.	9.1	.	.	0.1	-6.3
CC(C)c1nnc(NC(=O)c2nc(S(=O)(=O)Cc3ccc(F)cc3)ncc2Cl)s1	-25.4	-10.4	.	106.0*	-0.1	-21.6
COc1ccc(O)c(C(=O)c2cnc3nc4ccccc4n3c2)c1	2.8	-13.2	1.9	54.6	-0.2	83.3*
CC(C)C[C@@H](CO)N(Cc1ccccc1)S(=O)(=O)N(Cc1ccccc1)[C@@H](CO)CC(C)C	.	-33.1	.	125.6*	-0.4	12.3
Cn1nc([N+](=O)[O-])nc1Sc1cccc2cccnc12	65.1*	-13.5	-8.9	-6.6	-0.1	94.2*
O=C(Nc1nc(-c2ccccc2)cs1)C1CCCCN1S(=O)(=O)c1ccc(Cl)cc1 (configuration not stated)	77.8*	24.4	42.9	31.2	0.0	17.2
COCCCNCCCOc1ccc(C(C)(C)c2ccccc2)cc1	57.8*	6.6	44.7	.	0.0	-2.6
COCc1cc(CN2CCCC(CNC(=O)c3ccc(F)cc3)C2)ccc1OC (configuration not stated)	80.8*	-6.0	-5.6	-5.6	0.0	-6.2
Cc1ccc(S(=O)(=O)N2CCN(c3ncnc4scc(-c5ccccc5)c34)CC2)cc1	.	-7.2	.	20.7	-0.2	14.6
CCc1nnc(NC(=O)c2nc(S(=O)(=O)Cc3ccc(C)cc3)ncc2Cl)s1	-1.4	.	.	.	-0.2	.
N#CCCN(C(=O)COC(=O)CCNS(=O)(=O)c1ccccc1)c1ccccc1	.	6.1	.	.	-0.2	-3.4
Cc1ccccc1NS(=O)(=O)c1ccc(OCC(=O)NCc2cccnc2)cc1	4.1	385.1*	-0.7	9.7	-0.5	9.8
O=C(CN(Cc1cccs1)S(=O)(=O)c1ccc(S(=O)(=O)NC2CCCCC2)cc1)Nc1ccccc1	57.3*	-13.1	2.9	57.7	-0.3	38.1
CC(C)C[C@@H](CO)N(Cc1ccccc1)S(=O)(=O)N(Cc1ccccc1)[C@H](CO)CC(C)C	.	-16.4	.	124.9*	0.2	30.7
N=c1c2c(ncn1CCCO)Oc1ccc3ccccc3c1C2c1ccccc1 (configuration not stated)	21.7	-9.0	.	14.6	0.0	111.0*
Cc1cc(-c2onc(C)c2C(=O)Nc2ccc(C(F)(F)F)cc2)no1	8.7	-5.7	.	-3.9	0.0	0.9
COc1ccc(NC(C)C(=O)Nc2cc(C(F)(F)F)ccc2N2CCOCC2)c(OC)c1 (configuration not stated)	19.0	-16.2	49.1	10.8	0.1	-4.0
CN1CCN(c2ccccc2NC(=O)c2ccc(-c3ccc(Br)cc3)o2)CC1	65.0*	-16.6	.	60.8	0.1	35.1
CCn1c2c(c3cc(Cl)ccc31)CCCC2=O	2.1	3.2	4.3	-2.5	0.2	-2.2

Compound activity (PubChem BioAssay)
